Data published in ChEMBL document CHEMBL3616436, “Synthesis, cytotoxicity and antimicrobial activity of thiourea derivatives incorporating 3-(trifluoromethyl)phenyl moiety” (Eur J Med Chem, 2015).
Calls of active or inactive are those of the source. No cut-off for these calls is given here.

How the values were obtained:
CCRF-CEM = assay: Cytotoxicity against human CCRF-CEM cells after 96 hrs by MTT assay; type: functional
Summary of the method: (§1)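 Leukaemia/lymphoma lines seeded at 1×10^5 cells/ml in RPMI-1640 with 10% FCS and penicillin/streptomycin; incubated with serial dilutions at 37°C, 5% CO2; viability by MTT after 96 h; value is concentration reducing proliferation by 50%, with untreated controls undergoing at least three rounds of multiplication.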

WIL2-NS = assay: Cytotoxicity against human WIL2-NS cells after 96 hrs by MTT assay; type: functional; summary of the method: as §1
CCRF-SB = assay: Cytotoxicity against human CCRF-SB cells after 96 hrs by MTT assay; type: functional; summary of the method: as §1
[1] = Cytotoxicity against human MT4 cells; type: cell-based
[2] = system: Vesicular stomatitis virus; assay: Antiviral activity against Vesicular stomatitis virus ATCC VR 1540 infected in African green monkey Vero 76 cells assessed as reduction of virus-plaque formation after 2 days by crystal violet staining; type: functional, organism-based; conditions: ATCC VR 1540, Vero, 48 h
[3] = system: Human immunodeficiency virus 1; assay: Antiviral activity against HIV1 3B infected in human MT4 cells assessed as protection against virus-induced cytopathogenicity by MTT assay; type: functional, organism-based; conditions: Human immunodeficiency virus 1, 3B
[4] = Cytotoxicity against bovine MDBK cells assessed as cell viability after 48 to 96 hrs by MTT assay; type: cell-based, Bos taurus; conditions: cattle
[5] = Antiviral activity against Bovine viral diarrhea virus 1-NADL ATCC VR-534 infected in MDBK cells assessed as protection against virus-induced cytopathogenicity after 3 to 4 days by MTT assay; type: functional, cell-based; conditions: Bovine viral diarrhea virus isolates and strains, ATCC VR-534, MDBK
Summary of the method: (§2)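 Cells seeded in 96-well plates (BHK 5x10^4, MDBK 3x10^4 cells/well), grown overnight to confluence, infected at m.o.i. 0.01 (BHK for Reo-1, MDBK for BVDV); serial compound dilutions in maintenance medium with 0.5% inactivated FBS added after 1 h; viability by MTT after 3–4 days at 37°C; EC50 for 50% protection by linear regression.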

[6] = Cytotoxicity against BHK cells assessed as cell viability after 48 to 96 hrs by MTT assay; type: cell-based, Mesocricetus auratus; conditions: hamster
Yellow fever virus = assay: Antiviral activity against Yellow fever virus 17D infected in BHK cells assessed as protection against virus-induced cytopathogenicity after 3 to 4 days by MTT assay; type: functional, cell-based
[7] = system: Mammalian orthoreovirus 1; assay: Antiviral activity against Reovirus type-1 ATCC VR-214 infected in BHK cells assessed as protection against virus-induced cytopathogenicity after 3 to 4 days by MTT assay; type: functional, cell-based; conditions: Mammalian orthoreovirus 1, ATCC VR-214, BHK; summary of the method: as §2
[8] = Cytotoxicity against African green monkey Vero 76 cells assessed as cell viability after 48 to 96 hrs by crystal violet staining; type: cell-based; conditions: chlorocebus sabaeus
Coxsackievirus B5 = assay: Antiviral activity against Human coxsackievirus B5 ATCC VR-29 infected in African green monkey Vero 76 cells assessed as reduction of virus-plaque formation after 3 days by crystal violet staining; type: functional, organism-based; conditions: Enterovirus B, ATCC VR-29, Vero, 72 h
Summary of the method: (§3)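 Plaque reduction: Vero-76 at 2x10^5 cells/well grown to confluent monolayers, infected 2 h at 50–100 PFU/well; after removing unadsorbed virus, overlay of D-MEM, 1% inactivated FBS, 0.75% methylcellulose with or without serial compound dilutions; 3 days at 37°C, fixed and stained with crystal violet in 50% ethanol, plaques counted; EC50 by linear regression.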

Poliovirus 1 = assay: Antiviral activity against Poliovirus type 1 ATCC VR-1562 infected in African green monkey Vero 76 cells assessed as reduction of virus-plaque formation after 2 days by crystal violet staining; type: functional, organism-based; conditions: Enterovirus C, ATCC VR-1562, Vero, 48 h
Vaccinia virus = assay: Antiviral activity against Human Vaccinia virus ATCC VR-1549 infected in African green monkey Vero 76 cells assessed as reduction of virus-plaque formation after 3 days by crystal violet staining; type: functional, organism-based; conditions: Orthopoxvirus vaccinia, ATCC VR-1549, Vero, 72 h
Human alphaherpesvirus 1 = assay: Antiviral activity against Human herpesvirus 1 KOS ATCC VR-1493 infected in African green monkey Vero 76 cells assessed as reduction of virus-plaque formation after 3 days by crystal violet staining; type: functional, organism-based; conditions: Human alphaherpesvirus 1, KOS ATCC VR1493, Vero, 72 h; summary of the method: as §3
Escherichia coli [9] = assay: Antimicrobial activity against Escherichia coli ATCC 10538 after 18 hrs by twofold serial microdilution method; type: functional, organism-based
Escherichia coli [10] = assay: Antimicrobial activity against Escherichia coli ATCC 25922 after 18 hrs by twofold serial microdilution method; type: functional, organism-based
Escherichia coli [11] = assay: Antimicrobial activity against Escherichia coli NCTC 8196 after 18 hrs by twofold serial microdilution method; type: functional, organism-based
Pseudomonas aeruginosa [12] = assay: Antimicrobial activity against Pseudomonas aeruginosa ATCC 15442 after 18 hrs by twofold serial microdilution method; type: functional, organism-based
Pseudomonas aeruginosa [13] = assay: Antimicrobial activity against Pseudomonas aeruginosa NCTC 6749 after 18 hrs by twofold serial microdilution method; type: functional, organism-based
Pseudomonas aeruginosa [14] = assay: Antimicrobial activity against Pseudomonas aeruginosa ATCC 27863 after 18 hrs by twofold serial microdilution method; type: functional, organism-based
[15] = system: Bordetella bronchiseptica; assay: Antimicrobial activity against Bordetella bronchiseptica ATCC 4617 after 18 hrs by twofold serial microdilution method; type: functional, organism-based
Candida albicans [16] = assay: Antimicrobial activity against Candida albicans ATCC 10231 after 24 hrs by twofold serial microdilution method; type: functional, organism-based
Candida albicans [17] = assay: Antimicrobial activity against Candida albicans ATCC 90028 after 24 hrs by twofold serial microdilution method; type: functional, organism-based
Candida parapsilosis = assay: Antimicrobial activity against Candida parapsilosis ATCC 22019 after 24 hrs by twofold serial microdilution method; type: functional, organism-based
[18] = system: Mycobacterium tuberculosis; assay: Antimycobacterial activity against Mycobacterium tuberculosis H37Rv ATCC 25618; type: functional
Summary of the method: (§4)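 Classical test-tube successive-dilution method in Youmans' modification of Proskauer and Beck liquid medium with 10% bovine serum. Inoculum came from 14-day cultures. DMSO stock was 10 mg/mL, diluted geometrically in medium. Tubes were incubated at 37 °C. Concentrations tested were 3.1, 6.2, 12.5, 25, 50 and 100 µg/ml. MIC is the minimum concentration inhibiting growth relative to compound-free tubes.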

[19] = system: Mycobacterium tuberculosis; assay: Antimycobacterial activity against drug-sensitive Mycobacterium tuberculosis Spec. 192; type: functional; summary of the method: as §4

Structure (SMILES)	CC50 [1] [µM]	EC50 [2] [µM]	EC50 [3] [µM]	CC50 [4] [µM]	EC50 [5] [µM]	CC50 [6] [µM]	EC50 (Yellow fever virus) [µM]	EC50 [7] [µM]	CC50 [8] [µM]	EC50 (Coxsackievirus B5) [µM]	EC50 (Poliovirus 1) [µM]	EC50 (Vaccinia virus) [µM]	EC50 (Human alphaherpesvirus 1) [µM]	Activity (Escherichia coli [9])	Activity (Escherichia coli [10])	Activity (Escherichia coli [11])	Activity (Pseudomonas aeruginosa [12])	Activity (Pseudomonas aeruginosa [13])	Activity (Pseudomonas aeruginosa [14])	Activity [15]	also measured
COc1cccc2c1C(=O)c1c(O)c3c(c(O)c1C2=O)C[C@@](O)(C(=O)CO)C[C@@H]3O[C@H]1C[C@H](N)[C@H](O)[C@H](C)O1 [DOXORUBICIN]	–	–	–	–	–	–	–	–	–	–	–	–	–	–	–	–	–	–	–	–	CC50 (CCRF-CEM): 0.02 µM; CC50 (WIL2-NS): 0.02 µM; CC50 (CCRF-SB): 0.03 µM
Cc1ccc(NC(=S)Nc2cccc(C(F)(F)F)c2)cc1Cl	20	> 20	> 20	10	> 10	10	> 10	> 10	20	> 20	> 20	> 20	> 20	inactive	inactive	inactive	inactive	inactive	inactive	inactive	Activity (Candida albicans [16]): inactive; Activity (Candida albicans [17]): inactive; Activity (Candida parapsilosis): inactive; MIC [18]: > 100 µg/mL; MIC [19]: > 100 µg/mL
FC(F)(F)c1cccc(NC(=S)NC2CCCCC2)c1	45	> 60	> 45	48	> 48	14	> 14	> 14	60	> 60	> 60	> 60	> 60	inactive	inactive	inactive	inactive	inactive	inactive	inactive	Activity (Candida albicans [16]): inactive; Activity (Candida albicans [17]): inactive; Activity (Candida parapsilosis): inactive; MIC [18]: > 100 µg/mL; MIC [19]: > 100 µg/mL
